Activity calls are given as the source filed them.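 The calls were made as follows: active = IC50 at or below 20 µM; inactive = the rest.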
Tested on: Jurkat NF-kB luciferase, PMA/ionomycin, luminescence 16 h
Experiment: NF-kB reporter inhibition in Jurkat T cells, SAR follow-up, counter-screen for B-cell antigen receptor NF-kB inhibitors, cell-based, luminescence (AID 504516)
Outline: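 Detection: SteadyGlo luminescence | System: Jurkat NF-kB luciferase reporter cells | Quantity: 8000 reporter cells per well | Doses: Test compounds in dose-response series | Timing: 1 h compound pre-incubation, 16 h agonist exposure, 37 °C | Control set: DMSO-only and no-agonist wells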

Row | Compound | IC50
1 | Cc1oc(-c2ccc(OC(F)(F)F)cc2)nc1CSCC(=O)NC1CC1 | > 79 µM (inactive)
2 | CCCCc1ccc(-c2noc(CCC(=O)NC(C)(C)C)n2)cc1 | 1.62 µM
3 | C#CCNC(=O)CSCc1nc(-c2ccc(OCC)cc2)oc1C | > 79 µM (inactive)
4 | COc1ccc(-c2nc(CSCC(=O)NC3CC3)c(C)o2)cc1 | > 79 µM (inactive)
5 | CCNC(=O)CCc1nc(-c2ccc(OCC)cc2)no1 | > 79 µM (inactive)
6 | COC(=O)CCc1nc(-c2ccc(C(C)(C)C)cc2)no1 | < 0.16 µM
7 | CCCCOc1ccc(-c2nc(CSCC(=O)O)c(C)o2)cc1 | < 0.15 µM
8 | CCc1ccc(-c2noc(CCC(=O)NC3CC3)n2)cc1 | > 79 µM (inactive)
9 | CCc1ccc(-c2nc(CSCC(=O)NC3CC3)c(C)o2)cc1 | > 79 µM (inactive)
10 | CCOc1ccc(-c2nc(CSCC(=O)NC3CC3)c(C)o2)cc1 | > 79 µM (inactive)
11 | CCOc1ccc(-c2nc(CSCC(=O)NC(C)(C)C)c(C)o2)cc1 | 10.8 µM
12 | Cc1oc(-c2ccccc2)nc1CSCC(=O)NC1CC1 | > 79 µM (inactive)
13 | CCc1ccc(-c2nc(CSCC(=O)NCc3ccco3)c(C)o2)cc1 | > 79 µM (inactive)
14 | Cc1oc(-c2ccccc2)nc1CSCC(=O)NCc1ccco1 | > 79 µM (inactive)
15 | CC(C)(C)c1ccc(-c2noc(CCC(=O)NC3CC3)n2)cc1 | 58.7 µM (inactive)
16 | CCOc1ccc(-c2noc(CCC(=O)O)n2)cc1 | 9.25 µM
17 | CCC(C)NC(=O)CCc1nc(-c2ccc(C(C)(C)C)cc2)no1 (stereo not drawn) | > 79 µM (inactive)
18 | CCNC(=O)CCc1nc(-c2c(Cl)cccc2Cl)no1 | > 79 µM (inactive)
19 | CCNC(=O)CCc1nc(-c2cccc(OC)c2)no1 | > 79 µM (inactive)
20 | CNC(=O)CCc1nc(-c2ccccc2)no1 | > 79 µM (inactive)
21 | CCCCOc1ccc(-c2nc(CSCC(=O)NCc3ccco3)c(C)o2)cc1 | > 79 µM (inactive)
22 | CCC(C)NC(=O)CCc1nc(-c2ccccc2)no1 (stereo not drawn) | > 79 µM (inactive)
23 | CC(C)c1ccc(-c2noc(CCC(=O)NC3CC3)n2)cc1 | > 79 µM (inactive)
24 | CC(C)(C)c1ccc(-c2noc(CCC(=O)O)n2)cc1 | 0.2 µM
25 | Cc1ccc(-c2nc(CSCC(=O)NCc3ccco3)c(C)o2)cc1 | > 79 µM (inactive)
26 | CCCCOc1ccc(-c2nc(CSCC(=O)NC3CC3)c(C)o2)cc1 | > 79 µM (inactive)

Row | Compound | IC50
27 | CCCCc1ccc(-c2noc(CCC(=O)NC(C)CC)n2)cc1 (stereo not drawn) | 0.41 µM
28 | Cc1ccc(-c2nc(CSCC(=O)NC3CC3)c(C)o2)cc1 | > 79 µM (inactive)
29 | CCc1ccc(-c2noc(CCC(=O)NC(C)CC)n2)cc1 (stereo not drawn) | > 79 µM (inactive)
30 | CCCCc1ccc(-c2noc(CCC(=O)NCC)n2)cc1 | > 79 µM (inactive)
31 | CCc1ccc(-c2nc(CSCC(=O)NC3CC3)c(-c3ccccc3)o2)cc1 | 72.8 µM (inactive)
32 | CCOc1ccc(-c2nc(CSCC(=O)O)c(C)o2)cc1 | < 0.15 µM
33 | CCNC(=O)CCc1nc(-c2ccc(CC)cc2)no1 | > 79 µM (inactive)
34 | CCOC(=O)CC(NC(=O)c1ccc(Br)cc1)c1ccc(F)c([N+](=O)[O-])c1 (stereo not drawn) | 42.7 µM (inactive)
35 | CCc1ccc(-c2noc(CCC(=O)NC)n2)cc1 | > 79 µM (inactive)
36 | CC(C)c1ccc(-c2noc(CCC(=O)NC(C)(C)C)n2)cc1 | 15.2 µM
37 | CCNC(=O)CCc1nc(-c2ccc(C(C)(C)C)cc2)no1 | > 79 µM (inactive)
38 | CCOc1cccc(-c2nc(CSCC(=O)NC3CC3)c(C)o2)c1 | > 79 µM (inactive)
39 | CCc1ccc(-c2noc(CCC(=O)NC(C)(C)C)n2)cc1 | > 79 µM (inactive)
40 | CC(C)(C)c1ccc(-c2noc(CCC(=O)NC3CCC3)n2)cc1 | 0.94 µM
41 | CCCCc1ccc(-c2noc(CCC(=O)NC3CC3)n2)cc1 | 1.25 µM
42 | CCOc1ccccc1-c1nc(CSCC(=O)NC2CC2)c(C)o1 | > 79 µM (inactive)
43 | CCOc1ccc(-c2nc(CSCC(=O)NC)c(C)o2)cc1 | > 79 µM (inactive)
44 | CCOc1ccc(-c2nc(CSCC(=O)NCc3ccco3)c(C)o2)cc1 | 25.4 µM (inactive)
45 | CCNC(=O)CCc1nc(-c2ccccc2C)no1 | > 79 µM (inactive)
46 | CCC(C)NC(=O)CCc1nc(-c2ccc(C(C)C)cc2)no1 (stereo not drawn) | > 79 µM (inactive)
47 | CCN(CC)C(=O)CCc1nc(-c2ccc(C(C)(C)C)cc2)no1 | 16.4 µM
48 | CNC(=O)CCc1nc(-c2ccc(C(C)(C)C)cc2)no1 | > 79 µM (inactive)
49 | Cc1oc(-c2ccc(OC(F)(F)F)cc2)nc1CSCC(=O)O | 0.22 µM
50 | COc1cccc(-c2cc(=O)c3cc(NC(=O)c4ccc(N(C)C)cc4)ccc3[nH]2)c1 | > 79 µM (inactive)
51 | Cc1oc(-c2ccc(C(F)(F)F)cc2)nc1CSCC(=O)NC1CC1 | > 79 µM (inactive)
52 | CC(C)Nc1ccc(C(CC(=O)O)NC(=O)c2ccccc2)cc1[N+](=O)[O-] (stereo not drawn) | > 79 µM (inactive)

Row | Compound | IC50
53 | CN(C)C(=O)CCc1nc(-c2ccc(C(C)(C)C)cc2)no1 | 71.3 µM (inactive)
54 | COc1cccc(-c2cc(=O)c3cc(NC(=O)c4ccccc4)ccc3[nH]2)c1 | > 79 µM (inactive)
55 | CCNC(=O)CCc1nc(-c2ccccc2)no1 | > 79 µM (inactive)
56 | CCOc1ccc(-c2nc(CSCC(=O)NC3CCC3)c(C)o2)cc1 | 26.4 µM (inactive)
57 | Cc1oc(-c2ccc(C(F)(F)F)cc2)nc1CSCC(=O)O | 0.52 µM
58 | COc1ccc(-c2nc(CSCC(=O)NCc3ccco3)c(C)o2)cc1 | > 79 µM (inactive)
59 | CCNC(=O)CCc1nc(-c2ccccc2Cl)no1 | > 79 µM (inactive)
60 | CNC(=O)CCc1nc(-c2ccc(C(C)C)cc2)no1 | > 79 µM (inactive)
61 | CCNC(=O)CCc1nc(-c2cccc(F)c2)no1 | > 79 µM (inactive)
62 | CCCOc1ccc(-c2nc(CSCC(=O)NC3CC3)c(C)o2)cc1 | > 79 µM (inactive)
63 | CCCOc1ccc(-c2nc(CSCC(=O)NCc3ccco3)c(C)o2)cc1 | > 79 µM (inactive)
64 | CCCCc1ccc(-c2noc(CCC(=O)NC)n2)cc1 | > 79 µM (inactive)
65 | CCOc1ccc(-c2nc(CSCC(N)=O)c(C)o2)cc1 | > 79 µM (inactive)
66 | CCOc1ccc(-c2nc(CSCC(=O)NCC3CC3)c(C)o2)cc1 | 20.9 µM (inactive)
67 | CC(C)(C)c1ccc(-c2noc(CCC(N)=O)n2)cc1 | 0.19 µM
68 | O=C(CCc1nc(-c2ccccc2)no1)NC1CC1 | > 79 µM (inactive)
69 | CC(C)(C)NC(=O)CCc1nc(-c2ccccc2)no1 | > 79 µM (inactive)
70 | CCOc1ccc(-c2nc(CSCC(=O)NC3CC3)c(-c3ccccc3)o2)cc1 | 54.6 µM (inactive)
71 | CCNC(=O)CCc1nc(-c2cccc(C)c2)no1 | > 79 µM (inactive)
72 | CCOc1ccc(-c2nc(CSCC(=O)N(C)C)c(C)o2)cc1 | > 79 µM (inactive)
73 | COc1ccc(C(=O)Nc2ccc3[nH]c(-c4cccc(OC)c4)cc(=O)c3c2)cc1 | > 79 µM (inactive)
74 | CCOc1ccccc1-c1nc(CSCC(=O)O)c(C)o1 | > 79 µM (inactive)
75 | CCNC(=O)CCc1nc(-c2ccc(C(C)C)cc2)no1 | > 79 µM (inactive)
76 | CCCOc1ccc(-c2nc(CSCC(=O)O)c(C)o2)cc1 | < 0.15 µM
77 | O=C(O)CCc1nc(-c2ccccc2)no1 | > 79 µM (inactive)
78 | CCOc1ccc(-c2nc(CSCC(=O)N3CCOCC3)c(C)o2)cc1 | > 79 µM (inactive)

Reference: PubChem BioAssay AID504516 (Sanford-Burnham Center for Chemical Genomics, 2011)
